# High-throughput results: PubChem, Sanford-Burnham Center for Chemical Genomics
# mIAP inh: blocks mouse intestinal alkaline phosphatase; AID 2806; 0.2% of 330,000 active; inhibition, % at 10 µM; purified mouse IAP, CDP-Star luminescence, 30 min;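 active = inhibition of at least 40% at 10 µM in the primary screen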;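 also: plate controls were DMSO with enzyme for no effect and no enzyme wells for full effect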
# hIAP activ: increases human intestinal alkaline phosphatase activity. P09923. purified human IAP, CDP-Star luminescence, 30 min; stronger effect = higher value; 1 = vehicle-only enzyme, 0 = enzyme-free background. activation factor at 10 µM. 0.16% of 330,000 active. AID 2524;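 active = activation factor of the enzyme at least 2-fold when tested at 20 µM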
# Target sequence (P09923 whole entry, looked up): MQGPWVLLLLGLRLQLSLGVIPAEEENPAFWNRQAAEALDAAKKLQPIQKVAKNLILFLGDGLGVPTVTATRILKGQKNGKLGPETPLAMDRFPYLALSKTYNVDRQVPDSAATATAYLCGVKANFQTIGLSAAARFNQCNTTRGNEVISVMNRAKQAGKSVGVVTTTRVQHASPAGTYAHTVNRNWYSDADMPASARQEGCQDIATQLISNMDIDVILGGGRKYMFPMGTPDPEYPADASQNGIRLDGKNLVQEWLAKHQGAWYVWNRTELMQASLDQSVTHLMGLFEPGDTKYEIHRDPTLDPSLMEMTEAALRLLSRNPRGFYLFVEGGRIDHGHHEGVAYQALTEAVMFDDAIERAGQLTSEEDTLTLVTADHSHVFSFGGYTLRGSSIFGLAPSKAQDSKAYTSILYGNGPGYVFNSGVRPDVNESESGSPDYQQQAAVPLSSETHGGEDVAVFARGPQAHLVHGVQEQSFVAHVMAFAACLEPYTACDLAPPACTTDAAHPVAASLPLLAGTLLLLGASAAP
# bIAP act: intestinal alkaline phosphatase (bovine) activation. activation factor at 20 µM. 0.17% of 200,000 active. AID 1016. purified bovine IAP, CDP-star luminescence, 30 min; stronger effect = higher value; fold of DMSO-control signal, blank-subtracted;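 active = activation factor of 2 or more at 20 µM, a signal rise over negative controls twice the positive control's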
# hIAP inh: human IAP inhibition | P09923 | purified IAP, CDP-Star luminescence, 30 min | inhibition, % at 10 µM | 0.12% of 330,000 active | AID 2544;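 active = inhibition reaching a set limit with compound at 10 µM in the primary screen, cut at about 35% in these data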;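 also: plate controls were DMSO wells with enzyme for no effect and no-enzyme buffer wells for full effect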
# mIAP activ: mouse IAP activation | muIAP, CDP-Star luminescence, 30 min; stronger effect = higher value; 1 = vehicle-only enzyme signal, 0 = enzyme-free wells | activation factor at 10 µM | 0.24% of 330,000 active;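 active = activation factor of at least 2 at 20 µM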
#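 System: Mouse IAP enzyme | Also added: CDP-Star substrate | Dosing: Compounds dispensed in DMSO | Schedule: 30 min enzyme-substrate-compound incubation at room temperature | Technique: Chemiluminescence readout | Control set: DMSO-only wells and no-enzyme negative control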
# bIAP inhibitor: blocks bovine intestinal alkaline phosphatase activity; inhibition, % at 20 µM; 190,000 tested, under 10 active; purified bovine IAP, CDP-star luminescence, 30 min;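 active = over 50% inhibition of intestinal alkaline phosphatase at 20 µM in the single-dose screen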
#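 Assay system – bovine IAP enzyme · Quantity – bovine IAP at 1/65,000,000 final dilution · Detection – CDP-star luminescence signal · Times – 30 min reaction at room temperature · Also added – CDP-star substrate at 30 µM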
# mIAP inh confirm: mouse IAP inhibition confirmation; shares compounds with mIAP inh; purified mouse IAP, CDP-Star luminescence, 30 min; inhibition, % at 10 µM; 4.7% of 11,000 active;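 active = inhibition of at least 40% at 10 µM in either of the two replicates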;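 also: plate controls were DMSO wells with enzyme for no effect and buffer wells lacking enzyme for full effect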
# Active calls of the source: *; i = inactive; . = not tested or not shown. Compounds with a hit are over-represented: about 0.77% of the library has one in this group of screens.
SMILES,mIAP inh,hIAP activ,bIAP act,hIAP inh,mIAP activ,bIAP inhibitor,mIAP inh confirm
O=C(Nc1ccc(C(=O)N2CCCc3ccccc32)cc1)c1cccs1,-4.0,0.906,.,9.4,1.04,.,.
O=C(N/N=C/c1ccc[nH]1)c1cccc(Br)c1,29.1,0.993,1.6,0.7,0.709,-55.8,.
O=C(COC(=O)CNC(=O)c1ccc(Cl)cc1Cl)NNC(=O)c1ccccc1F,2.0,0.923,.,7.7,0.98,.,.
Cn1cccc1/C=C1\SC(=S)N(Nc2ccccc2)C1=O,40.3*,1.2,.,-20.0,0.597,.,49.7*
O=C(Nc1cccc(F)c1)Nc1cccc(Cl)c1,-259.3,1.14,.,-13.9,3.59*,.,-110.7
O=C(Nc1ccc(F)cc1)Nc1cc(S(=O)(=O)N2CCOCC2)ccc1N1CCCC1,-71.4,1.08,1.6,-7.7,1.71,-63.2,.
COc1ccc(NC(=O)Nc2ccccc2)cc1S(=O)(=O)N1CCCCC1,-346.3,1.67,1.1,-67.3,4.46*,-6.3,-187.4
CCNS(=O)(=O)c1ccc(CCC(=O)N2CCN(c3ccccc3)CC2)cc1,4.6,1.02,.,-1.9,0.954,.,.
CCCOC(=O)c1ccc(Oc2cn[nH]c2-c2ccc(OCC(=O)NN)cc2O)cc1,-5.2,1.97,.,-96.8,1.05,.,.
CCOc1ccc(-c2n[nH]c(C)c2Oc2ccccc2OC)c(O)c1,-11.7,0.96,1.6,4.0,1.12,-58.1,.
Cc1ccc(NC(=S)NC2CCSc3ccccc32)cc1C (stereo unspecified),-374.7,1.35,.,-34.7,4.75*,.,-171.5
C=C1CCN([C@@H](CC(C)C)C(=O)NCc2ccc(Cl)c(Cl)c2)S(=O)(=O)c2ccccc21,-19.2,0.761,.,23.9,1.19,.,.
COc1cc(NCC(=O)Nc2cccc(S(=O)(=O)N3CCCCC3)c2)cc(OC)c1OC,-9.9,1.04,.,-4.2,1.1,.,.
CN(C)C1=NCCN1CCC1CCCC1,0.8,0.959,.,4.1,0.992,.,.
COc1cccc(C(=O)NC2CC3CCCC(C2)N3CC(=O)Nc2ccccc2C(F)(F)F)c1 (stereo unspecified),-4.7,0.954,.,4.6,1.05,.,.
CC(O)c1cccc(NC(=O)Nc2cccc(NC(=O)Nc3cccc(C(C)O)c3)c2)c1 (stereo unspecified),-152.1,1.19,.,-19.1,2.52*,.,-88.9
Cc1cc(Cl)c(C(=O)Nc2cccc(C(F)(F)F)c2)c(C)n1,10.6,0.946,.,5.4,0.894,.,.
CC[C@H](C)/C=C/C1=CC2=C(Cl)C(=O)[C@@]3(C)OC(=O)C(C(=O)[C@H](C)[C@@H](C)O)=C3C2=CO1,17.7,0.715,.,28.5,0.823,.,.
O=C(Nc1ccc(F)cc1)Nc1cc(OCC(F)(F)F)cc(OCC(F)(F)F)c1,-356.0,1.34,0.7,-34.0,4.56*,29.4,-110.6
O=C(CN1C(=O)/C(=C/c2ccco2)SC1=S)Nc1ccc(C(=O)O)c(O)c1,67.4*,0.839,.,16.1,0.326,.,86.5*
CCOC(=O)c1ccc(N2CCN(c3ccccc3F)CC2)c(NC(=O)Nc2ccccc2)c1,i,1.42,1,-41.7,6.6*,2.8,-213.6
Cc1ccc(Nc2nc(-c3ccc(F)cc3)cs2)nc1,-7.2,0.946,.,5.4,1.07,.,.
Oc1ccc(-c2cn3c(n2)SCC3)cc1O,60.9*,0.936,0.7,6.4,0.391,27.1,91.8*
O=C(COC(=O)c1cnccn1)Nc1cc(S(=O)(=O)N2CCOCC2)ccc1Cl,-8.4,1.15,.,-15.3,1.08,.,.
COC(=O)/C(C#N)=C/c1ccc(-c2ccc(S(N)(=O)=O)cc2)o1,63.8*,0.927,.,7.3,0.362,.,78.6*
SMILES,mIAP inh,hIAP activ,bIAP act,hIAP inh,mIAP activ,bIAP inhibitor,mIAP inh confirm
O=C(Nc1ccccc1)NC1CC2CCC(C1)N2Cc1nnnn1Cc1ccc2c(c1)OCO2 (stereo unspecified),-148.6,1.17,1.8,-17.1,2.49*,-84.7,-122.8
Cc1cc(-c2n[nH]c(=S)n2/N=C/C=C/c2ccco2)n[nH]1,49.3*,1.09,.,-9.4,0.507,.,54.3*
Cc1cc(O)c2c(c1)C(=O)c1cc(O)cc(O)c1C2=O,17.8,0.997,.,0.3,0.822,.,.
CCOC(=O)c1sc(N=NC2=C(O)CC(C)(C)CC2=O)c(C(=O)OCC)c1C,-297.1,1.25,1.1,-24.9,3.97*,-10.5,-209.7
O=S(=O)(c1cc(O)ccc1O)c1cccc2c(S(=O)(=O)c3cc(O)ccc3O)cccc12,64.9*,0.883,.,11.7,0.351,.,57.9*
Cc1cc(=O)n2[nH]c(-c3ccsc3-n3c(C)ccc3C)cc2n1,49.8*,0.87,.,13.0,0.502,.,58.9*
O=C(Nc1ccc(Cl)c(Cl)c1)Nc1cc(S(=O)(=O)N2CCOCC2)ccc1N1CCCC1,-212.0,1.43,0.8,-42.6,3.12*,24.6,-153.0
S=c1[nH]nc(-c2cc(-c3ccco3)[nH]n2)n1-c1ccccc1Cl,57.2*,1.27,1.3,-26.8,0.428,-28.7,74.2*
O=C1c2cc(O)c(O)cc2S(=O)(=O)C1c1ccccc1 (stereo unspecified),50.6*,0.939,.,6.1,0.494,.,61.6*
COc1ccc(C(=O)OCC(=O)Nc2ncc([N+](=O)[O-])s2)cc1OC,62.6*,0.884,.,11.6,0.374,.,75.5*
CC1CCCN(CC(=O)Nc2cc(S(=O)(=O)N3CCOCC3)ccc2N2CCCC2)C1 (stereo unspecified),-4.3,1.03,.,-3.4,1.04,.,.
Cc1ccc(SCC(=O)Nc2ccc(N3CCOCC3)cc2)cc1C,-11.6,1.1,.,-10.0,1.12,.,.
O=C(N/N=C/c1cc(Cl)cc([N+](=O)[O-])c1O)c1ccc2c(c1)OCO2,60.4*,0.798,.,20.2,0.396,.,67.6*
CC(C(=O)Nc1ccc(C(=O)O)c(O)c1)N1C(=O)/C(=C\c2ccco2)SC1=S (stereo unspecified),61.6*,1.2,.,-20.3,0.384,.,73.2*
Cc1ccc(NC(=O)C2CCC(=O)N2)cc1C (stereo unspecified),-3.3,1.09,0.9,-8.6,1.03,8.6,.
CCCc1c(NC(=O)Nc2ccc(F)cc2)cnn1-c1ccc(Cl)cc1,-278.2,1.43,.,-43.1,3.78*,.,-141.8
COc1ccccc1NS(=O)(=O)c1cc(NC(=O)Nc2cccc(C)c2)ccc1N1CCCCC1,-456.9,1.24,0.9,-23.5,5.57*,8.5,-278.3
O=Cc1cccc(OC(=O)/C=C/c2ccco2)c1,48.6*,0.962,.,3.8,0.514,.,57.4*
CC1CCCC(C)N1C(=O)CN1C(=O)NC2(CCOc3ccccc32)C1=O (stereo unspecified),-4.0,1.03,.,-3.5,1.04,.,.
Cc1cc[n+]2n1CC(O)C2 (stereo unspecified),6.0,1.1,.,-10.3,0.94,.,.
